# Screening data (PubChem)
# Compounds with a hit are over-represented: about 5.7% of the library has one in this group of screens.
# T cruzi inh: inhibitors of intracellular T. cruzi growth, primary screen, luminescence, NIH3T3 host cells; T. cruzi beta-gal in NIH3T3, 90 h; inhibition, % (test concentration not listed); actives 1.4% (n = 300,000); AID 1885, 2009;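 active means mean inhibition across valid replicates above about 55%, limit read from the data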;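 further: signal also drops with host cell toxicity which is not excluded here; 0% = plate median of DMSO wells and 100% = zero luminescence signal; higher percent means less beta-gal luminescence so fewer parasites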
#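 System: Mouse NIH/3T3 fibroblasts infected with β-gal-expressing T. cruzi Tulahuen C4 | Quantity: NIH/3T3 cells, 5,000 per well | Reagent: 5000 reporter trypomastigotes per well | Dosing: Compound pinned at 50 nL/well, DMSO | Schedule: 3 h host attachment, then at least 90 h co-culture | Detection: GalScreen luminescence, 60 min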
# Beta cell apopt: inhibitors of cytokine-induced beta cell apoptosis, primary screen, luminescence. INS-1E cytokine-induced death, ATP luminescence, 48 h; percent of positive-control rescue, neutral wells zero. protection from apoptosis, % (no concentration beside the values). actives 0.8% (n = 300,000). AID 435005, 2010;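 active means Every replicate reaches about 75%, or at least half do and their mean reaches it too, limit read from the data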;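 further: 0% = cytokine-treated negative control wells and 100% = positive control rescue; higher means more ATP so stronger rescue from cytokine killing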
# CSC inhib: cancer stem cell viability inhibitors, primary screen, luminescence | cancer stem cell-like cells viability | inhibition, % at 7.5 µM | actives 1.1% (n = 300,000) | AID 2717, 2010; in the data active means inhibition above about 75%; tested in HMLE shEcad cells
# SKKanGAS inh: S. pyogenes SKKanGAS growth inhibitors in kanamycin, primary screen, streptokinase expression inhibitor project, SKKanGAS strain, BacTiter-Glo luminescence | 6 h | inhibition, % at 7.5 µM | actives 1.3% (n = 300,000);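 active means mean replicate score, as percent of positive control median, at least 50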;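 further: strain carries kanamycin resistance gene driven by streptokinase promoter and grows in 40 µg/ml kanamycin; loss of luminescence reflects streptokinase promoter inhibition or plain growth inhibition; 0% = median of DMSO wells and 100% = positive control at its reference dose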
# Calb FLC: C. albicans growth inhibition with fluconazole, primary screen, CaCi-2 strain, Alamar Blue fluorescence. C. albicans CaCi-2 + fluconazole, 48 h. growth inhibition, % (no concentration beside the values). actives 0.57% (n = 300,000). AID 1979, 2009;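 active means growth inhibition above about 58% in most replicates, limit read from the data, passing the limit was not always enough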;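 further: all wells also contain fluconazole at 8 µg/ml as a sub-toxic cotreatment; 0% = median of DMSO wells and 100% = median of geldanamycin control wells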
# Mdm2 MdmX PPI: inhibitors of human Mdm2-MdmX association, primary screen, cell-based, luminescence, split luciferase, SaOS-2, uHTS. actives 3% (n = 330,000). inhibition, % at 8 µM. SaOS-2 split-luciferase Mdm2/MdmX complementation;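 active means inhibition of at least 50% at 8 µM in the primary screen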
# * = called active by the depositor; u = inconclusive; x = not tested or not shown.
SMILES,T cruzi inh,Beta cell apopt,CSC inhib,SKKanGAS inh,Calb FLC,Mdm2 MdmX PPI
CCc1cc2ccc(C)cc2nc1SCC(=O)c1ccc(NC(C)=O)cc1,37,7,87*,2,13,7
O=C(CN1C(=O)NC2(CCCCCC2)C1=O)c1ccc(Cl)s1,3,1,-11,3,-8,-3
CC(C)CC(c1nnnn1Cc1ccco1)N1CCN(c2cccc(Cl)c2)CC1 (configuration not stated),32,19,110*,14,-17,30
CC(/C=C/C=C/c1ccccc1)=N/NC(=O)c1ccc2c(c1)OCCO2,3,-5,12,61*,-8,32
Cc1cc(C)n(-c2nc(NC(C)(C)C)nc(NC(C)(C)C)n2)n1,-8,u,-4,111*,-1,32
C=CCN1C(=O)/C(=C\c2ccc(OC(=O)c3ccco3)c(OC)c2)SC1=S,-9,5,6,9,7,6
O=C(COC(=O)c1ccncc1)Nc1cccc2ccccc12,x,-1,-6,x,x,-1
Cc1ccc(-c2n[nH]c3c2CCC3)cc1,5,-6,2,55*,-6,3
NS(=O)(=O)c1ccc(N=Nc2c(O)ccc3ccccc23)cc1,4,-6,27,-1,33,26
CCOC(=O)c1cn2nc(-c3ccc(OC)cc3)cc2nc1C1CCN(C(=O)OC(C)(C)C)CC1,59*,-7,35,23,2,37
COc1ccc(C2CC(=O)c3cnc(N4CCc5ccccc54)nc3C2)cc1OC (configuration not stated),7,-2,1,1,0,46
COc1ccc(-c2cc3c(=O)n(CC(=O)NCc4cccnc4)ncn3n2)cc1,5,-6,-4,-5,0,0
CN(C(=O)/C=C/c1ccccc1)C1CCCCC1,-3,x,-4,0,-1,-56
COc1ccc(-n2c(-c3ccccc3)nnc2-c2ccc(Cl)cc2)cc1,40,6,x,0,2,26
COc1ccc(CNC(=O)Cc2csc(NC(=O)Nc3ccccc3OC)n2)cc1,5,11,x,55*,-2,6
COc1ccc(OC(C)C(=O)N2CCCc3ccccc32)cc1 (configuration not stated),0,-4,-15,0,41,10
Cc1cc(C)n(-c2nc(NCCCO)c3c4c(sc3n2)CCCC4)n1,14,81*,20,55*,-9,20
Cc1ccc(CNC(=O)Cn2cnc(C(=O)Nc3ccc(C)c(C)c3)n2)o1,x,x,x,x,x,4
N#CC(C(=O)C12CC3CC(CC(C3)C1)C2)c1nc2ccccc2[nH]1 (configuration not stated),20,13,44,80*,-10,33
COc1cc2nc(Nc3ccc(F)cc3)nc(N)c2cc1OC,6,-2,11,-9,-1,0
COCc1cc(CN2CCN(C)CC2)c(O)c2ncccc12,32,24,25,9,108*,7
C[C@H](NC(=O)c1ccccc1)C(=O)N1CCN(Cc2ccc3c(c2)OCO3)CC1,x,-1,5,x,x,6
O=C(NC(=S)Nc1cc([N+](=O)[O-])ccc1O)C1CC1,-6,4,5,28,x,-9
Cc1occc1C(=O)NNC(=S)NC(=O)COc1ccc(Cl)cc1Cl,-19,-5,x,78*,-21,7
O=C(c1cc(COc2ccc(F)cc2Cl)on1)N1CCSCC1,14,-2,-2,-3,0,-91
SMILES,T cruzi inh,Beta cell apopt,CSC inhib,SKKanGAS inh,Calb FLC,Mdm2 MdmX PPI
Cc1ccccc1NC(=O)Cc1nc(COC(=O)CC(C)c2ccccc2)cs1 (configuration not stated),x,x,x,x,x,11
CC1NC(=S)N(C2CCCCC2)C1=O (configuration not stated),3,-11,1,-3,-6,-33
COc1cccc(CC2(CO)CCCN(Cc3sc(N4CCCC4)nc3Cl)C2)c1 (configuration not stated),55*,-2,-19,-4,-14,-9
Cc1cc(C(=O)N/N=C/c2c(C)nn(-c3ccccc3)c2C)c(C)o1,-16,0,-2,-8,-3,3
CCOc1ccc(C(=O)NC(=S)Nc2ccc(NC(=O)c3ccco3)cc2)cc1[N+](=O)[O-],-7,-2,38,31,-4,22
C/C(=N/NC(=O)c1cc2ccccc2cc1O)C1C(=O)c2ccccc2C1=O,-13,6,48,83*,-1,-3
CCOc1ccc(C(=O)C(CCC(CN(C)C)C(=O)c2ccc(OCC)cc2)CN(C)C)cc1 (configuration not stated),31,x,x,-8,-20,x
CC(=O)c1cccc(N=c2scc(-c3ccc(S(=O)(=O)N4CCOCC4)cc3)n2CCO)c1,-42,75*,14,-8,u,-2
O=C(CN1CCN(c2ccccn2)CC1)Nc1cccc(S(=O)(=O)N2CCCC2)c1,-1,7,-19,0,-8,-7
CCOC(=O)c1sc2nccc(N(C)C)c2c1N=CNOCc1ccccc1,29,3,53,-3,-3,-8
CC1(C)CC2CC(C)(CN2S(=O)(=O)c2ccc(C(=O)Nc3ccc(Cl)c(S(=O)(=O)N4CCOCC4)c3)cc2)C1 (configuration not stated),63*,2,19,13,30,34
Brc1cccc(CNCc2ccncc2)c1,51,-2,-5,-4,14,16
COC(=O)c1ccc2c(CCO)c[nH]c2c1,-32,0,-7,-5,-11,20
NC(N)=N/N=C/c1ccccc1,62*,x,x,-7,-2,-22
COc1ccc(NC(=O)[C@@H]2CCCN2S(=O)(=O)c2ccccc2F)cc1S(=O)(=O)N1CCCCC1,x,3,-11,x,x,4
CCn1c(C)nc2cc(C(=O)N/N=C/c3ccc(O)c(O)c3O)ccc21,34,x,x,-3,76*,x
Cc1ccc(-c2csc3nc[nH]c(=S)c23)cc1C,12,20,-1,93*,-6,49
Cc1sc2ncnc(N3CCN(S(=O)(=O)c4ccccc4)CC3)c2c1C,x,99*,x,x,x,3
Cc1ccc(C(=O)Nc2ccnc(-c3ccncc3)n2)cc1,-37,3,-16,-5,1,5
CC(/C=C1\SC(=S)N(NC(=O)c2ccc(O)cc2)C1=O)=C\c1ccccc1,-5,6,76*,47,-13,-4
COc1ccccc1CN1CN(S(=O)(=O)c2ccccc2)c2nc3ccccc3nc21,47,5,4,50*,28,9
